Reference: article PMC2386079 (Journal of Antimicrobial Chemotherapy, 2008)
Read-outs that look alike come from different tables or passages of the source.

Assays:
J774 macrophages [1] = assay: release of lactate dehydrogenase; assay type: cell-based, mouse; settings: 24 h incubation, telavancin 90 mg/L, vancomycin 50 mg/L, oritavancin 25 mg/L (human Cmax), controls 5.0 ± 0.2%, n = 3
Outline: (§1)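 LDH release into the culture medium was measured after exposure to the test compound to assess pericellular membrane integrity. J774 macrophages were grown in RPMI 1640 and rat embryo fibroblasts in Dulbecco's modified Eagle's medium, both with 10% fetal calf serum.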

rat embryo fibroblasts [2] = assay: release of lactate dehydrogenase; assay type: cell-based; settings: 72 h incubation, telavancin 90 mg/L, vancomycin 50 mg/L, oritavancin 25 mg/L (human Cmax), controls 13.4 ± 3.7%, n = 3
Outline: as §1

J774 mouse macrophages = assay: total phospholipid and cholesterol content, macrophages; assay type: cell-based; settings: 24 h, telavancin 90 mg/L, vancomycin 50 mg/L, oritavancin 25 mg/L, n = 6–8; for total cholesterol content: control 72 ± 3 nmol/mg of protein; for total phospholipid content: control 204 ± 10 nmol/mg of protein
rat embryo fibroblasts [3] = assay: total phospholipid and cholesterol content, fibroblasts; assay type: cell-based; settings: 72 h, telavancin 90 mg/L, vancomycin 50 mg/L, oritavancin 25 mg/L, n = 6–8; for total cholesterol content: control 130 ± 16 nmol/mg of protein; for total phospholipid content: control 295 ± 8 nmol/mg of protein
J774 macrophages [4] = settings: cited from earlier work; for accumulation level in macrophages: recorded previously in the same conditions (macrophages, 24 h)
[5] = cited from earlier work
J774 macrophages [6] = assay: cellular uptake, accumulation and efflux; assay type: in vitro ADME, mouse
rat embryo fibroblasts [7] = assay: cellular uptake; assay type: in vitro ADME; settings: stated for both cell types
J774 macrophages [8] = assay: subcellular distribution by cell fractionation and isopycnic centrifugation; assay type: in vitro ADME, mouse; settings: 24 h, 90 mg/L
Outline: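 J774 macrophages were exposed 24 h at 37°C to 90 mg/L labelled test compound in 10% serum medium. They were then scraped into 0.25 M sucrose/1 mM EGTA/3 mM imidazole pH 7.4 and homogenised. Low-speed spin gave unbroken cells/nuclei; high-speed spin split granules/membranes from supernatant. The granule fraction was run on an isopycnic sucrose gradient, with densities standardised 1.08–1.21. Radioactivity, protein and marker enzymes were measured, expressed as % recovered per fraction.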

J774 macrophages [9] = assay: electron microscopy with morphometric analysis of lysosomal changes, macrophages; assay type: cell-based, mouse; settings: 24 h
rat embryo fibroblasts [10] = assay: electron microscopy with morphometric analysis of lysosomal changes, fibroblasts; assay type: cell-based; settings: 72 h

Row | release of lactate dehydrogenase (J774 macrophages [1]) [%] | release of lactate dehydrogenase (rat embryo fibroblasts [2]) [%] | total cholesterol content (J774 mouse macrophages) | total cholesterol content (rat embryo fibroblasts [3]) | Compound | total phospholipid content (J774 mouse macrophages) | total phospholipid content (rat embryo fibroblasts [3]) | accumulation level in macrophages (J774 macrophages [4]) [fold] | human Cmax [5] [µg/mL] | other results
1 | 5.0 ± 1.5 | 17.1 ± 1.3 | slight but not significant increase | slight but not significant increase | CN[C@H](CC(C)C)C(=O)N[C@H]1C(=O)N[C@@H](CC(N)=O)C(=O)N[C@H]2C(=O)N[C@H]3C(=O)N[C@H](C(=O)N[C@H](C(=O)O)c4cc(O)cc(O)c4-c4cc3ccc4O)[C@H](O)c3ccc(c(Cl)c3)Oc3cc2cc(c3O[C@@H]2O[C@H](CO)[C@@H](O)[C@H](O)[C@H]2O[C@H]2C[C@](C)(N)[C@H](O)[C@H](C)O2)Oc2ccc(cc2Cl)[C@H]1O [vancomycin, Vancomycin] | Neither telavancin nor vancomycin caused detectable increase | Neither telavancin nor vancomycin caused detectable increase | ~8 | 50 | 
2 | 4.9 ± 1.0 | 16.9 ± 2.5 | slight but not significant increase | slight but not significant increase | Telavancin | Neither telavancin nor vancomycin caused detectable increase | Neither telavancin nor vancomycin caused detectable increase |  | 90 | accumulation level in macrophages (J774 macrophages [6]; 24 h): ~45 fold; apparent rate of efflux relative to influx (fold lower) (J774 macrophages [6]; initial uptake 12 h at 90 mg/L, then drug-free medium for 24 h): ~5.7 fold; uptake rate without serum relative to with serum (fold faster) (J774 macrophages [6]; medium not supplemented with calf serum, 5 h, 10–90 mg/L, data not shown): ~ 1.7 fold; clearance rate (abstract) (J774 macrophages [6]; stated for both cell types): ~10 mL/g of protein/h; clearance rate (abstract) (rat embryo fibroblasts [7]): ~10 mL/g of protein/h; cell-associated drug recovered in supernatant fraction (J774 macrophages [8]; N-acetyl-β-glucosaminidase 6%): 10%; cell-associated drug recovered in unbroken cells/nuclei fraction (J774 macrophages [8]; N-acetyl-β-glucosaminidase 27%): 35%; cell-associated drug recovered in granules/membranes fraction (J774 macrophages [8]; N-acetyl-β-glucosaminidase 67%): 55%; ultrastructural alterations (electron microscopy) (J774 macrophages [9]; J774 macrophages, 90 mg/L): enlargement of lysosomes that were filled with a pleiotropic material; morphometric changes compared with vancomycin (J774 macrophages [9]; macrophages, 25 mg/L telavancin vs 50 mg/L vancomycin): changes similar to those seen with 50 mg/L vancomycin; morphometric alterations compared with oritavancin (J774 macrophages [9]; macrophages, 90 mg/L telavancin vs 20 mg/L oritavancin): considerably milder than in cells incubated with 20 mg/L oritavancin; ultrastructural alterations (electron microscopy) (rat embryo fibroblasts [10]; 90 mg/L): enlargement of lysosomes that were filled with a pleiotropic material; morphometric alterations compared with oritavancin (rat embryo fibroblasts [10]; 90 mg/L telavancin vs 20 mg/L oritavancin): considerably milder than in cells incubated with 20 mg/L oritavancin; morphometric changes compared with vancomycin (rat embryo fibroblasts [10]; 90 mg/L telavancin vs 50 mg/L vancomycin): changes similar to those seen with 50 mg/L vancomycin; half-life ([5]; serum, once-daily administration): 7.5 h; cellular concentration in human alveolar macrophages ([5]; within 8–24 h after systemic administration of therapeutic doses): ~ 50 mg/L

Row | Compound | release of lactate dehydrogenase (J774 macrophages [1]) [%] | release of lactate dehydrogenase (rat embryo fibroblasts [2]) [%] | total cholesterol content (J774 mouse macrophages) | total cholesterol content (rat embryo fibroblasts [3]) | total phospholipid content (J774 mouse macrophages) | total phospholipid content (rat embryo fibroblasts [3]) | accumulation level in macrophages (J774 macrophages [4]) [fold] | human Cmax [5] [µg/mL] | other results
3 | Oritavancin | 15.5 ± 1.5 | 18.2 ± 3.0 | marked, statistically significant increase | marked, statistically significant increase | significant increases | significant increases | ~370 | 25 | initial uptake clearance rate (J774 macrophages [4]; J774 macrophages): ~150 µL/mg of protein/h
